Compound activity as filed in PubChem BioAssay.
Rows were chosen to be rich in hits. Some 0.55% of all compounds tested hit in one or more screens of this group.
TRPML3 ag: human TRPML3 channel agonists, primary screen, cell-based, HEK293 TRPML3-YFP, Fluo-8 calcium fluorescence, 3 µM; Mucolipin-3 (Homo sapiens), Q8TDD5; 100% = the carbachol control signal; activation, % at 3 µM; 0.29% of 220,000 active; AID 1448, 2008;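 active = activation above its plate's cutoff, the mean activation of the plate's test wells plus 3 SD, cut at about 12% in these data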;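 also: 0% = DMSO only wells and 100% = carbachol wells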
Target sequence (Q8TDD5 whole entry, looked up): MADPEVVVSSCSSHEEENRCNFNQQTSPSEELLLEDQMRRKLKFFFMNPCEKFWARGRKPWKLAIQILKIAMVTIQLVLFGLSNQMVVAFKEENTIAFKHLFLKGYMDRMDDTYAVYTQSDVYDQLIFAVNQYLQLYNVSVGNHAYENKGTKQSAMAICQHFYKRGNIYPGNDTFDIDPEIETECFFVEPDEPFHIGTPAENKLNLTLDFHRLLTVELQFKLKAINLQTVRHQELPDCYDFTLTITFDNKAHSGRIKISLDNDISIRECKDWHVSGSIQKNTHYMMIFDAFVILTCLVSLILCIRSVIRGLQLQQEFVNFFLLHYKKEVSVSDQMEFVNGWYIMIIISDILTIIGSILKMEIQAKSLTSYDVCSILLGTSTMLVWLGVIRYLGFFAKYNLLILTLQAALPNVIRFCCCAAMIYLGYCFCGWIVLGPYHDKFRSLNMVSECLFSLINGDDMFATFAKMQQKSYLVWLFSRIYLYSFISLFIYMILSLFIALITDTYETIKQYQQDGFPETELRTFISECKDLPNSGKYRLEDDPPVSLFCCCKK
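Material: TRPML3-YFP stable HEK293 cells | Dosing: One concentration, 3 µM nominal, 0.3% DMSO | Timing: 125 s total fluorescence read per well | Technique: Fluo-8 calcium dye fluorescence, ex 470-495, em 515-575 nm | Measure: Percent activation from peak-to-basal fluorescence ratio, scaled between DMSO and carbachol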
zfTRPN1 agonist: zebrafish TRPN1 channel agonists, primary screen, cell-based, HEK293, calcium fluorescence | transient receptor potential cation channel N1 (TRPN1/NompC), Danio rerio | HEK293 zebrafish TRPN1-YFP, Fluo-8 calcium fluorescence; 100% = response to 87 µM carbachol | activation, % at 3 µM | 0.18% of 220,000 active | AID 1424, 2008;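 active = activation above its plate's cutoff, the mean activation of test wells on that plate plus 3 SD, cut at about 19% in these data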;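 also: 0% = DMSO alone and 100% = 87 µM carbachol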
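Assay system: Zebrafish TRPN1-YFP in HEK293 cells | Incubation: Dye loading 1 h at 37 °C, then 30 min room temperature | Measured by: Kinetic Fluo-8 fluorescence, ex 470-495, em 515-575 nm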
OXTR ag: human OXTR agonists, primary screen, fluorescence, CHO-OTR cells, Fluo-8 calcium; 0.32% of 320,000 active; activation, % at 3 µM; Fluo-8 calcium fluorescence; normalized: DMSO 0%, oxytocin 100%; Oxytocin receptor (Homo sapiens), P30559;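 active = activation above the mean of all tested compounds plus 3 SD, cutoff set per screening run, cut at about 20% in these data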;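 also: peak over basal fluorescence ratio from a 100 s FLIPR kinetic read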
V1R ag counter: agonists of human V1a receptor, primary screen, counter-screen for OXTR agonist project, fluorescence, CHO-V1R cells. Vasopressin V1a receptor (Homo sapiens), P37288. Fluo-8 calcium fluorescence, agonist mode; 0% DMSO, 100% 3 nM vasopressin. activation, % at 3 µM. 0.25% of 320,000 active. AID 2797, 2010;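 active = activation above the mean activation of all tested compounds plus 3 SD, per screening run, cut at about 20% in these data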;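 also: signal is peak over basal fluorescence ratio across a 100 second FLIPR read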
OXTR potentiate: human OXTR potentiators, primary screen, fluorescence, CHO-OTR cells, Fluo-8 calcium. Oxytocin receptor (Homo sapiens), P30559. 0.061% of 320,000 active. Fluo-8 calcium fluorescence, potentiator mode; 0% = oxytocin EC15, 100% = EC100. activation, % at 3 µM. AID 2445, 2010;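 active = activation above that plate's cutoff, the mean activation of tested compounds plus 3 SD, cut at about 6.6% in these data, passing the limit was not always enough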;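 also: 100% uses oxytocin at 75 nM as the full agonist control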
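Material: human OTR in CHO cells. Compound: 3.0 µM, one dose. Timing: compound 6 min at room temperature before oxytocin, 100 s read. Evaluation: % activation of max/min ratio relative to oxytocin controls. Replication: single well per compound, singlicate. Signal: Fluo-8 calcium dye fluorescence.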
An asterisk follows results filed as active; · = not tested or not shown.

SMILES	TRPML3 ag	zfTRPN1 agonist	OXTR ag	V1R ag counter	OXTR potentiate
CCOc1ccc(NS(=O)(=O)c2ccc(NC(=S)NC(=O)CC(C)C)cc2)cc1	3	7	20*	23*	-20
O=C(CNCc1ccc(F)cc1)Nc1ccccc1[N+](=O)[O-]	1	2	0	0	-4
COc1ccc(/C=C2\SC(=O)N(CCCC(=O)Nc3cc(Cl)ccc3C(=O)O)C2=O)cc1	·	·	0	0	-6
O=C(NCc1cccc(F)c1)c1cccc2c1C(=O)c1ccc(N3CCCC3)cc1S2(=O)=O	·	·	20*	26*	-7
O=[N+]([O-])c1ccc(N/N=C/c2c[nH]c3ccccc23)cc1	9	10	25*	24*	-21
Cc1ccc(S(=O)(=O)N2CCC(=O)N(C(COCc3ccc(Cl)cc3)C(C)C)CC2)cc1 (stereo not drawn)	14*	-1	-2	1	-9
Fc1ccc(-[n+]2nc(Nc3ccccc3)sc2-c2c(Cl)cccc2Cl)cc1	·	·	23*	25*	-22
Cc1cccc(NC(=S)c2nc3ccccc3s2)c1	-1	-1	0	0	-11
CC(C)(C)c1ccc(C(CC(=O)O)NC(=O)C23CC4CC(CC(C4)C2)C3)cc1 (stereo not drawn)	·	·	0	1	3
CCOc1ccc(NS(=O)(=O)c2ccc(C(=O)NCC(c3cccs3)N3CCOCC3)cc2)cc1 (stereo not drawn)	·	·	26*	26*	-21
CC(C(=O)N1CCc2ccccc21)N(C)CC(=O)Nc1cccc(F)c1 (stereo not drawn)	·	·	-1	2	-4
CN1/C(=C/c2cccc[n+]2CCO)Sc2ccccc21	·	·	0	0	-14
Cc1ccc(NC(=O)c2cc3ccccc3oc2=N)cc1	·	·	0	0	-7
CC(C)CCNC(=S)Nc1ccc([N+](=O)[O-])cc1	13*	24*	8	6	-7
CCN(C(=O)CSc1nc2ccccc2c(=O)n1CCOC)C1CCS(=O)(=O)C1 (stereo not drawn)	2	0	0	0	-4
Nc1ccc(-c2c3ccc(=O)cc-3oc3cc(O)ccc23)c(C(=O)O)c1	·	·	167*	206*	-13
Cc1cccc(N2N=C(C(=O)Nc3ccc(Cl)c(S(=O)(=O)N4CCOCC4)c3)CCC2=O)c1	·	·	10	3	-10
COC(=O)CSc1nc(-c2ccc(F)cc2)cc(C(F)(F)F)n1	0	-1	-2	-1	-1
O=C(Nc1ccc(C(=O)N2CCOCC2)cc1)Nc1ccc(Cl)cc1Cl	1	-1	3	1	-5
O=C(NCCc1ccc(F)cc1)c1cccc2c1C(=O)c1ccc(N3CCC(Cc4ccccc4)CC3)cc1S2(=O)=O	·	·	30*	27*	-10
Cn1cccc1/C=C1\CCC/C(=C\c2cccn2C)C1=O	1	0	75*	44*	-14
CCc1ccc(Nc2n[n+](-c3ccccc3)c(-c3c(Cl)cccc3Cl)s2)cc1	·	·	48*	64*	-20
CCN(C[C@H]1N[C@@](CC)(C(=O)OC)[C@H]2C(=O)N(Cc3ccccc3)C(=O)[C@@H]12)S(=O)(=O)c1ccc(OC(F)(F)F)cc1	·	·	0	2	-6
COc1ccccc1Oc1ccc2c(c1)C(=O)N(CC(=O)O)C2=O	·	·	1	0	-2
COc1cc(CN(C2CCCCC2C)S(=O)(=O)c2ccc(S(=O)(=O)NC3CC3)cc2)cc(OC)c1OC (stereo not drawn)	1	1	-1	2	-10
SMILES	TRPML3 ag	zfTRPN1 agonist	OXTR ag	V1R ag counter	OXTR potentiate
N#C/C(=C/c1ccc(N2CCOCC2)o1)C(=O)Nc1ccccc1	36*	72*	·	·	·
Cc1c(-c2ccc(O)cc2)nc2nc(-c3ccccc3)c(-c3ccccc3)nn12	-1	0	144*	280*	-13
CC1=NN(c2ccccc2)C(=O)/C1=C\C=C1/N(C)c2ccccc2C1(C)C	3	6	34*	43*	-21
CCc1ccc(Nc2n[n+](-c3ccccc3)c(-c3ccc(OCc4ccccc4)cc3)s2)cc1	·	·	-2	-1	-9
OC(CNCCc1ccc(C(F)(F)F)cc1)COC(c1ccccc1)c1ccccc1 (stereo not drawn)	·	·	27*	35*	-15
Cc1nnc2c3ccccc3c(-c3ccc(O)cc3)nn12	0	0	1	3	-6
CN1CCS/C1=C\C=C1/SC(=S)N(CC(=O)O)C1=O	10	31*	·	·	·
Cc1nn(C)c(C)c1N1C(=O)c2cccc3c(N)ccc(c23)C1=O	93*	131*	108*	128*	-12
CCC1=NN2C(=N)/C(=C/c3cc(C)n(Cc4ccccc4)c3C)C(=O)N=C2S1	0	0	53*	69*	-22
CCN(CC)C(=O)CSC(Nc1ccc(F)cc1)=C(C#N)C#N	5	9	8	6	-12
Cc1ccc([N+](=O)[O-])cc1NC(=O)Nc1cccc(F)c1	11	24*	·	·	·
N#Cc1ccc(NC(=O)Nc2ccc(Cl)cc2)cc1	15*	22*	16	8	-24
N#C/C(=C\c1ccc(N2CCOCC2)c([N+](=O)[O-])c1)c1nc2ccccc2[nH]1	1	1	2	5	-7
O=C(COC(=O)c1cc(S(=O)(=O)N2CCCC2)ccc1O)Nc1ccc(S(=O)(=O)N2CCOCC2)cc1	1	0	0	1	-9
COc1cc(CC(=O)OCC(=O)NCCc2ccc(S(N)(=O)=O)cc2)cc(OC)c1OC	·	·	0	0	0
O=C(c1ccc(NC(=S)NCc2ccc(Cl)cc2)cc1)N1CCCCC1	1	2	21*	21*	-12
CCOC(=O)N1CCN(C(=O)c2cccc(S(=O)(=O)Nc3ccc(Br)cc3)c2)CC1	·	·	0	0	-9
CC(C)C(NC(=O)c1c(F)cccc1F)C(=O)N1CCN(c2ncccn2)CC1 (stereo not drawn)	·	·	3	2	-3
COc1ccccc1NS(=O)(=O)c1cc(C(=O)NCc2ccncc2)ccc1C	·	·	0	0	-16
CN1/C(=C/C=C(C#N)C#N)C(C)(C)c2ccccc21	1	1	-3	-1	-5
COc1cc(OC)cc(C(=O)N[C@H](C(=O)NC2CCCc3ccccc32)C(C)C)c1 (stereo partly drawn)	·	·	-2	-1	0
CN(C)CCNC(=O)/C=C/c1cn(-c2ccccc2)nc1-c1cc2ccccc2oc1=O	1	2	0	0	-15
N#Cc1c(Cl)nsc1NC(=O)c1ccccc1	21*	30*	16	12	-15
Cc1ccc(-c2noc(CCC(=O)NCCCN3CCN(c4cccc(Cl)c4)CC3)n2)cc1	2	2	31*	21*	-21
